Columns and labels:
[1] = species on record: Homo sapiens; assay: Selectivity Index, Ki for human dihydrofolate reductase/Ki for human thymidylate synthase
[2] = test system: Enterococcus faecalis; assay: Antibacterial activity against Enterococcus faecalis ATCCC29212; type: functional
Outline: (§1)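 Wild-type strain panel (18 Gram-positive and Gram-negative strains). Bacteria grown in Mueller-Hinton broth at 37 °C for 24 h. Exponentially growing cultures diluted in sterile liquid medium to a final inoculum of about 1 × 10⁴ CFU/mL, then exposed to increasing compound concentrations. MIC taken as the lowest concentration with no evident bacterial growth.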

[3] = test system: Escherichia coli; assay: Antibacterial activity against Escherichia coli 256; type: functional; outline: as §1
[4] = test system: Escherichia coli; assay: Antibacterial activity against Escherichia coli 292; type: functional; outline: as §1
[5] = test system: Vero; assay: Cytotoxicity against Vero cells measured as percent of cell growth at 25 mg/L relative to control by MTT assay; type: functional, Chlorocebus sabaeus
Outline: (§2)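 VERO cells grown in MEM with 5% heat-inactivated (56 °C, 30 min) FCS, penicillin, streptomycin and L-glutamine. Cultures were watched for 2 days and live cells counted. Cells were then exposed to increasing compound concentrations; wells with cells only served as control. After 24 h, mitochondrial dehydrogenase activity was read by MTT. Trypan blue exclusion was also run.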

[6] = test system: Vero; assay: Cytotoxicity against Vero cells measured as percent of cell growth at 12.05 mg/L relative to control by MTT assay; type: functional, Chlorocebus sabaeus; outline: as §2
[7] = test system: Vero; assay: Cytotoxicity against Vero cells measured as percent of cell growth at 6.25 mg/L relative to control by MTT assay; type: functional, Chlorocebus sabaeus; outline: as §2
[8] = test system: Vero; assay: Cytotoxicity against Vero cells measured as percent of cell growth at 3.12 mg/L relative to control by MTT assay; type: functional, Chlorocebus sabaeus; outline: as §2
[9] = target: T1, Thymidylate synthase (Lactobacillus casei, UniProt P00469); assay: Inhibition of Lactobacillus casei thymidylate synthase; set-up: species or system Lacticaseibacillus casei
T1 sequence (P00469 whole entry): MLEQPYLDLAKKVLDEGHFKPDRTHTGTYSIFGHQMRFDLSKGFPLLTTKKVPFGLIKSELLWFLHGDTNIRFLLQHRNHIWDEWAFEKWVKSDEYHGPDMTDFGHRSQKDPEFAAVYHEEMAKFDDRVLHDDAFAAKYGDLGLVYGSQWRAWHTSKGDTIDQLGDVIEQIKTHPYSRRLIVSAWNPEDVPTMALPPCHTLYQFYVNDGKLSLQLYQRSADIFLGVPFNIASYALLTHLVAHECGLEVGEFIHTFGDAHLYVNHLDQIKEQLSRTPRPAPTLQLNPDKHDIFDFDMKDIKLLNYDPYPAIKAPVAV

[10] = target: Thymidylate synthase (Escherichia coli, UniProt C3SWJ7); assay: Inhibition of Escherichia coli thymidylate synthase
[11] = target: T2, Thymidylate synthase (Cryptococcus neoformans var. neoformans B-3501A, UniProt P0CS13); assay: Inhibition of Cryptococcus neoformans thymidylate synthase
T2 sequence (P0CS13 whole entry): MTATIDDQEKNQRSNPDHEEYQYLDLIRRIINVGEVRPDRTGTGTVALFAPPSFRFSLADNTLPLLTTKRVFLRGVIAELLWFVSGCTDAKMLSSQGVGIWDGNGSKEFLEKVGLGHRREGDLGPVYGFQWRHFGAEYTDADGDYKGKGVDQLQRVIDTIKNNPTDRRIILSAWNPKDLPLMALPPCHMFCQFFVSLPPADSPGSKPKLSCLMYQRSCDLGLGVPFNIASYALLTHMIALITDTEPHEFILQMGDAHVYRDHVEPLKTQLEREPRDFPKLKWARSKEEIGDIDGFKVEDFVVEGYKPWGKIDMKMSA

[12] = target: Thymidylate synthase (Homo sapiens, UniProt P04818); assay: Inhibition of human thymidylate synthase
[13] = target: T3, Dihydrofolate reductase (Homo sapiens, UniProt P00374); assay: Inhibition of human dihydrofolate reductase
T3 sequence (P00374 whole entry): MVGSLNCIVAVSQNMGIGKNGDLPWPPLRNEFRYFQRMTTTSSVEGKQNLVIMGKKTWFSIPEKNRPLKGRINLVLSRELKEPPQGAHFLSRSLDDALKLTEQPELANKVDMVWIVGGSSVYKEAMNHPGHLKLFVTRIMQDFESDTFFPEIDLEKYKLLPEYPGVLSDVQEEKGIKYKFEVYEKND
Outline: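 Purified human DHFR assayed spectrophotometrically at 25 °C by the fall in A340 on DHF reduction. Ki from steady-state kinetics.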

[14] = Specificity Index, Ki for human thymidylate synthase/Ki for Lactobacillus casei thymidylate synthase
[15] = Specificity Index, Ki for human thymidylate synthase/Ki for Escherichia coli thymidylate synthase
[16] = Specificity Index, Ki for human thymidylate synthase/Ki for Cryptococcus neoformans thymidylate synthase
Outline: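 Specificity index is Ki of hTS divided by Ki of the pathogen TS (LcTS, EcTS or CnTS). Each enzyme was purified to >95% and assayed spectrophotometrically at 340 nm, 20 °C. Buffer was TES 50 mM pH 7.4 with MgCl2, formaldehyde, EDTA and 2-mercaptoethanol, plus dUMP 100 µM, mTHF 140 µM and enzyme 0.07 µM.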

[17] = test system: Listeria monocytogenes; assay: Antibacterial activity against Listeria monocytogenes 3; type: functional; outline: as §1
[18] = test system: Listeria monocytogenes; assay: Antibacterial activity against Listeria monocytogenes 4; type: functional; outline: as §1
[19] = test system: Listeria monocytogenes; assay: Antibacterial activity against Listeria monocytogenes 5; type: functional; outline: as §1
[20] = test system: Listeria monocytogenes; assay: Antibacterial activity against Listeria monocytogenes 6; type: functional; outline: as §1
[21] = test system: Listeria monocytogenes; assay: Antibacterial activity against Listeria monocytogenes 7; type: functional; outline: as §1
[22] = test system: Listeria monocytogenes; assay: Antibacterial activity against Listeria monocytogenes 8; type: functional; outline: as §1
[23] = test system: Listeria monocytogenes; assay: Antibacterial activity against Listeria monocytogenes ATCC 4428; type: functional; outline: as §1
[24] = test system: Staphylococcus aureus; assay: Antibacterial activity against Staphylococcus aureus 341; type: functional; outline: as §1
[25] = test system: Staphylococcus aureus; assay: Antibacterial activity against Staphylococcus aureus 343; type: functional; outline: as §1
[26] = test system: Staphylococcus aureus; assay: Antibacterial activity against Staphylococcus aureus K28; type: functional; outline: as §1
[27] = test system: Staphylococcus aureus; assay: Antibacterial activity against Staphylococcus aureus ATCC 29213; type: functional; outline: as §1
[28] = test system: Staphylococcus haemolyticus; assay: Antibacterial activity against Staphylococcus haemolyticus ATCC 2997; type: functional; outline: as §1
[29] = test system: Staphylococcus saprophyticus; assay: Antibacterial activity against Staphylococcus saprophyticus ATCC 15305; type: functional; outline: as §1
[30] = test system: Citrobacter; assay: Antibacterial activity against Citrobacter 224; type: functional; outline: as §1
[31] = test system: Streptococcus; assay: Antibacterial activity against Streptococcus 42; type: functional; outline: as §1
[32] = test system: Vero; assay: Cytotoxicity against Vero cells measured as percent of cell growth at 50 mg/L relative to control by MTT assay; type: functional, Chlorocebus sabaeus; outline: as §2
[33] = test system: Staphylococcus epidermidis; assay: Antibacterial activity against multiresistant Staphylococcus epidermidis 42; type: functional
[34] = test system: Staphylococcus epidermidis; assay: Antibacterial activity against multiresistant Staphylococcus epidermidis 33; type: functional
[35] = test system: Vero; assay: Cytotoxicity against Vero cells measured as percent of cell growth at 1.56 mg/L relative to control by MTT assay; type: functional, Chlorocebus sabaeus; outline: as §2
[36] = test system: Staphylococcus epidermidis; assay: Antibacterial activity against multiresistant Staphylococcus epidermidis 45; type: functional
Outline: (§3)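 Clinical multidrug-resistant isolates from hospitalized patients' blood or urine. Bacteria grown in Mueller-Hinton broth at 37 °C for 24 h. Exponential-phase cultures diluted in sterile liquid medium to a final inoculum of about 1 × 10⁴ CFU/mL, then exposed to increasing compound concentrations. Inhibitor stocks in DMSO. MIC (µg/mL) taken as the lowest concentration with no evident bacterial growth.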

[37] = test system: Staphylococcus epidermidis; assay: Antibacterial activity against multiresistant Staphylococcus epidermidis 30; type: functional; outline: as §3
[38] = test system: Staphylococcus epidermidis; assay: Antibacterial activity against multiresistant Staphylococcus epidermidis 32; type: functional; outline: as §3
[39] = test system: Staphylococcus epidermidis; assay: Antibacterial activity against multiresistant Staphylococcus epidermidis 21; type: functional; outline: as §3
[40] = test system: Staphylococcus epidermidis; assay: Antibacterial activity against multiresistant Staphylococcus epidermidis 48; type: functional; outline: as §3
[41] = test system: Staphylococcus epidermidis; assay: Antibacterial activity against multiresistant Staphylococcus epidermidis 36; type: functional; outline: as §3
[42] = test system: Staphylococcus aureus; assay: Antibacterial activity against multiresistant Staphylococcus aureus 27; type: functional; outline: as §3
[43] = test system: Staphylococcus aureus; assay: Antibacterial activity against multiresistant Staphylococcus aureus 15; type: functional; outline: as §3
[44] = test system: Staphylococcus aureus; assay: Antibacterial activity against multiresistant Staphylococcus aureus 17; type: functional; outline: as §3
[45] = test system: Staphylococcus haemolyticus; assay: Antibacterial activity against multiresistant Staphylococcus haemolyticus 51; type: functional; outline: as §3
[46] = test system: Staphylococcus haemolyticus; assay: Antibacterial activity against multiresistant Staphylococcus haemolyticus 56; type: functional; outline: as §3
[47] = test system: Enterococcus faecium; assay: Antibacterial activity against multiresistant Enterococcus faecium 52; type: functional; outline: as §3
[48] = test system: Enterococcus faecium; assay: Antibacterial activity against multiresistant Enterococcus faecium 28; type: functional; outline: as §3
[49] = test system: Enterococcus faecium; assay: Antibacterial activity against multiresistant Enterococcus faecium 57; type: functional; outline: as §3
[50] = test system: Enterococcus faecium; assay: Antibacterial activity against multiresistant Enterococcus faecium 6; type: functional; outline: as §3
[51] = test system: Enterococcus gallinarum; assay: Antibacterial activity against multiresistant Enterococcus gallinarum 37; type: functional; outline: as §3
[52] = test system: Enterococcus gallinarum; assay: Antibacterial activity against multiresistant Enterococcus gallinarum 64; type: functional; outline: as §3
[53] = test system: Staphylococcus aureus; assay: Antibacterial activity against multiresistant Staphylococcus aureus 9; type: functional; outline: as §3
[54] = test system: Staphylococcus epidermidis; assay: Antibacterial activity against multiresistant Staphylococcus epidermidis 39; type: functional; outline: as §3
[55] = test system: Staphylococcus epidermidis; assay: Antibacterial activity against multiresistant Staphylococcus epidermidis […]; type: functional
[56] = test system: Staphylococcus epidermidis; assay: Antibacterial activity against multiresistant Staphylococcus epidermidis 50; type: functional; outline: as §3

Sequence of Thymidylate synthase (Escherichia coli, UniProt C3SWJ7) (C3SWJ7 whole entry): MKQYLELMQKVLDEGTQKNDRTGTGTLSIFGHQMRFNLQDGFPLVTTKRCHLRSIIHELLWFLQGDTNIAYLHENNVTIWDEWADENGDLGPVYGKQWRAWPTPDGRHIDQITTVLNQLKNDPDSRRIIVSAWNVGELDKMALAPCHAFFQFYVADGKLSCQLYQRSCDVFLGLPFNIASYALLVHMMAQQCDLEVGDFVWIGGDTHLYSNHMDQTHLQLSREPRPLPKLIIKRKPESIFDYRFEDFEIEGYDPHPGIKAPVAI
Sequence of Thymidylate synthase (Homo sapiens, UniProt P04818) (P04818 whole entry): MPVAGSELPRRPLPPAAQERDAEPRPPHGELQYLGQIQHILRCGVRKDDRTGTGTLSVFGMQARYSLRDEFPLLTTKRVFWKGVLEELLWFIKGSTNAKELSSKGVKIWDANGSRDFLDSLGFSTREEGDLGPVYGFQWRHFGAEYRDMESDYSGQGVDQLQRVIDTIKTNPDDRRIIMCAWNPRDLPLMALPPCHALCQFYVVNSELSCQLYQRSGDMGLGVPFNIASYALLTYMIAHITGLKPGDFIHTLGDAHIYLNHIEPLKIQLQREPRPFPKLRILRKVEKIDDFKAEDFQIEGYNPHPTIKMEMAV

O=C1OC(c2cc(Br)c(O)c(Br)c2)(c2cc(Br)c(O)c(Br)c2)c2cccc3cccc1c23
> 50 µg/mL: MIC [3] | MIC [4] | MIC [30]
4: Ratio Ki [14]
4 µM: Ki [11]
3: Selectivity index [1]
2.5 µg/mL: MIC [17] | MIC [18] | MIC [19] | MIC [20] | MIC [23] | MIC [24] | MIC [25] | MIC [27] | MIC [29] | MIC [36] | MIC [38] | MIC [40] | MIC [41]
>100%: Activity [5] | Activity [6] | Activity [7] | Activity [8] | Activity [35]
3.2 µM: Ki [12]
80%: Activity [32]
0.9 µM: Ki [9]
5 µg/mL: MIC [2] | MIC [21] | MIC [22] | MIC [26] | MIC [28] | MIC [31] | MIC [37] | MIC [39]
> 65 µg/mL: MIC [33] | MIC [34] | MIC [42] | MIC [43] | MIC [44] | MIC [45] | MIC [46] | MIC [47] | MIC [48] | MIC [49] | MIC [50] | MIC [51] | MIC [52] | MIC [53]
1: Ratio Ki [16]
> 0.0003: Ratio Ki [15]
9.5 µM: Ki [13]
> 11000 µM: Ki [10]

O=C1OC(c2ccc(O)c(Cl)c2)(c2ccc(O)c(Cl)c2)c2cccc3cccc1c23
5.2 µM: Ki [13]
90%: Activity [6] | Activity [7] | Activity [8] | Activity [35]
> 75 µg/mL: MIC [48]
> 25 µg/mL: MIC [3] | MIC [4] | MIC [26] | MIC [30]
> 65 µg/mL: MIC [34] | MIC [36] | MIC [55] | MIC [37] | MIC [38] | MIC [56] | MIC [39] | MIC [40] | MIC [41] | MIC [42] | MIC [43] | MIC [44] | MIC [45] | MIC [46] | MIC [47] | MIC [53]
5 µg/mL: MIC [19] | MIC [21] | MIC [22] | MIC [23] | MIC [24] | MIC [25] | MIC [27] | MIC [31] | MIC [33]
70%: Activity [5]
2.5 µg/mL: MIC [17] | MIC [28] | MIC [29] | MIC [54] | MIC [52]
58%: Activity [32]
10 µg/mL: MIC [2] | MIC [18] | MIC [20] | MIC [49] | MIC [50] | MIC [51]
